Reference: ChEMBL document CHEMBL2385029, “Cytotoxic activities of substituted 3-(3,4,5-trimethoxybenzylidene)-1,3-dihydroindol-2-ones and studies on their mechanisms of action” (Eur J Med Chem, 2013)
pIC50: −log10 of the molar value. Activity calls are given as the source filed them. The calls are words filed in the database; no cut-off is given here.

How the values were obtained:
[1] = Cytotoxicity against human leukemia cells after 48 hrs; type: functional; conditions: Leukemia cell; for CC50: read-out: LC50 (the source's name)
[2] = Cytotoxicity against human prostate cancer cells after 48 hrs; type: functional; conditions: Cancer cell lines; for CC50: read-out: LC50 (the source's name)
How it was run: (§1)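 NCI 60-cell panel, values averaged per subpanel. Compounds were dissolved in DMSO and first screened at a single 10⁻⁵ M dose. Active ones then went to five concentrations at ten-fold dilutions, top 10⁻⁴ M (10⁻³ M for some), with 48 h exposure.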

[3] = Cytotoxicity against human ovarian cancer cells after 48 hrs; type: functional; conditions: Cancer cell lines; for CC50: read-out: LC50 (the source's name); how it was run: as §1
[4] = Cytotoxicity against human colon cancer cells after 48 hrs; type: functional; conditions: Cancer cell lines; how it was run: as §1
[5] = Cytotoxicity against human CNS cancer cells after 48 hrs; type: functional; conditions: Cancer cell lines; how it was run: as §1
[6] = Cytotoxicity against human NSCLC cells after 48 hrs; type: functional; conditions: for CC50: read-out: LC50 (the source's name); how it was run: as §1
[7] = Cytotoxicity against human breast cancer cells after 48 hrs; type: functional; conditions: Cancer cell lines; how it was run: as §1
[8] = Cytotoxicity against human renal cancer cells after 48 hrs; type: functional; conditions: Cancer cell lines
[9] = Cytotoxicity against human melanoma cells after 48 hrs; type: functional; conditions: Melanoma cell; for CC50: read-out: LC50 (the source's name)
[10] = Inhibition of bovine brain tubulin assembly after 20 mins
[11] = tested on: B1647; assay: Cytotoxicity against human B1647 cells at 5 to 10 uM after 24 hrs by MTT assay; type: functional, cell-based
How it was run: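 B1647 human AML cells grown in IMDM with 5% human serum (37 °C, 5% CO2); 10⁶ cells per well in 1 mL exposed to 5 or 10 µM compound (DMSO) for 24 h. MTT 0.5 mg/mL added for 4 h at 37 °C, formazan dissolved overnight in 10% SDS/0.01 M HCl, A570 read. Four independent experiments.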

[12] = Inhibition of nox4 expression in human B1647 cells at 10 uM after 24 hrs by Western blot analysis relative to control; type: functional
How it was run: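 B1647 cells treated 24 h at 10 µM. Lysates (40 µg protein per lane) run on 10% SDS-PAGE and transferred to nitrocellulose. Blots probed with anti-Nox4, with β-tubulin as loading control, and detected by chemiluminescence. Bands quantified by densitometry in arbitrary units relative to control; three independent experiments.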

| Compound | CC50 [1] [µM] | CC50 [2] [µM] | CC50 [3] [µM] | GI50 [4] [µM] | LC50 [4] [µM] | GI50 [5] [µM] | LC50 [5] [µM] | GI50 [1] [µM] | GI50 [6] [µM] | CC50 [6] [µM] | GI50 [2] [µM] | GI50 [7] [µM] | LC50 [7] [µM] | GI50 [8] [µM] | LC50 [8] [µM] | GI50 [9] [µM] | CC50 [9] [µM] | GI50 [3] [µM] | pIC50 [10] | TGI [6] [µM] | also measured |
| --- | --- | --- | --- | --- | --- | --- | --- | --- | --- | --- | --- | --- | --- | --- | --- | --- | --- | --- | --- | --- | --- |
| CC[C@]1(O)C[C@H]2CN(CCc3c([nH]c4ccccc34)[C@@](C(=O)OC)(c3cc4c(cc3OC)N(C=O)[C@H]3[C@@](O)(C(=O)OC)[C@H](OC(C)=O)[C@]5(CC)C=CCN6CC[C@]43[C@@H]65)C2)C1 [VINCRISTINE] | 631 | 316 | 316 |  |  |  |  |  |  |  |  |  |  |  |  |  |  |  |  |  |  |
| COc1ccc(CN2C(=O)/C(=C\c3cc(OC)c(OC)c(OC)c3)c3ccccc32)cc1 |  |  | 67.6 | 1.8 | 8.3 | 2.5 | 26.3 | 2.2 | 2 | 38.9 | 2.7 | 2.3 | 93.3 | 2 | 45.7 | 1.7 | 19.5 | 2.6 | < 4.70 |  | TGI [5]: 10.5 µM; TGI [1]: 27.5 µM; TGI [2]: 26.3 µM; TGI [7]: 17.4 µM; TGI [3]: 21.4 µM |
| COc1cc(/C=C2\C(=O)Nc3ccc(N(C)C)cc32)cc(OC)c1OC | 81.3 |  | 81.3 | 2.4 | 81.3 | 2.9 | 81.3 | 1.1 | 4.2 |  | 2.5 | 2.1 |  | 3.8 | 83.2 | 3.5 |  | 3.2 | < 4.70 | 41.7 | TGI [4]: 34.7 µM; TGI [5]: 25.1 µM; Activity [11]: Active; TGI [2]: 43.6 µM; TGI [7]: 37.1 µM; TGI [9]: 42.7 µM |
| COc1cc(/C=C2\C(=O)Nc3cc(Cl)ccc32)cc(OC)c1OC | 56.2 | 17 | 17.4 | 0.8 | 22.9 | 1.6 | 18.6 | 0.5 | 2 | 29.5 | 1.5 | 0.8 | 31.6 | 1.6 | 14.1 | 1.9 | 19 | 1.9 | 4.82 |  |  |
| COc1ccc(CN2C(=O)/C(=C/c3cc(OC)c(OC)c(OC)c3)c3cc(OC)ccc32)cc1 |  | 83.2 | 50.1 | 1.9 | 7.9 | 2.2 | 33.9 | 2.7 | 2.3 | 33.1 | 3.2 | 2.6 | 79.4 | 2.4 | 28.8 | 2.1 | 23.4 | 2.4 | < 4.70 | 11.2 | TGI [1]: 27.5 µM; TGI [2]: 14.1 µM; TGI [7]: 13.8 µM |
| COc1ccc(OC)c2c1NC(=O)/C2=C\c1cc(OC)c(OC)c(OC)c1 | 79.4 | 58.9 | 77.6 | 4 | 41.7 | 5.5 | 54.9 | 2.6 | 7.1 | 74.1 | 4.3 | 2.2 | 64.6 | 4.5 | 54.9 | 5.2 | 44.7 | 4.6 | < 4.70 | 25.1 | TGI [4]: 15.5 µM; TGI [5]: 20.4 µM; TGI [1]: 14.1 µM; TGI [2]: 22.9 µM; TGI [8]: 18.6 µM; TGI [9]: 18.6 µM; TGI [3]: 23.4 µM |
| COc1cc(/C=C2\C(=O)N(Cc3ccc(Cl)cc3)c3ccccc32)cc(OC)c1OC | 50.1 | 33.1 | 51.3 | 2.2 | 14.4 | 3.4 | 46.8 | 1.5 | 3.4 | 56.2 | 2.2 | 2.4 | 95.5 | 2.5 | 43.6 | 2.9 | 26.9 | 3.4 | < 4.70 | 14.4 | TGI [5]: 15.1 µM; Activity [11]: Active; TGI [7]: 12.9 µM; TGI [3]: 22.9 µM |
| COc1cc(/C=C2\C(=O)Nc3cc(OC(F)(F)F)ccc32)cc(OC)c1OC |  | 83.2 | 49 | 2.8 | 37.1 | 2.6 | 33.9 | 2.3 | 2.9 | 51.3 | 4.6 | 2.1 | 60.3 | 3.3 | 34.7 | 2.6 | 44.7 | 2.9 | < 4.70 | 14.1 | TGI [4]: 10.2 µM; TGI [1]: 27.5 µM; TGI [2]: 29.5 µM; TGI [8]: 12.6 µM; TGI [9]: 10.7 µM; TGI [3]: 11.2 µM |
| COc1cc(/C=C2\C(=O)N(C)c3ccc(Cl)cc32)cc(OC)c1OC | 67.6 |  | 93.3 | 4 | 67.6 | 4.3 | 81.3 | 2.3 | 7.4 | 85.1 | 3.2 | 3.7 |  | 4.7 | 85.1 | 5 | 69.2 | 5.9 | < 4.70 | 28.2 | TGI [4]: 18.2 µM; TGI [5]: 24.5 µM; TGI [1]: 14.4 µM; TGI [2]: 11.2 µM; TGI [7]: 17.4 µM; TGI [3]: 36.3 µM |
| COc1cc(/C=C2\C(=O)Nc3c(Cl)ccc(Cl)c32)cc(OC)c1OC |  |  |  |  |  |  |  |  |  |  |  |  |  |  |  |  |  |  |  |  | Activity [11]: Active |
| COc1ccc2c(c1)/C(=C\c1cc(OC)c(OC)c(OC)c1)C(=O)N2C | 87.1 |  |  | 2.6 | 63.1 | 2.4 |  | 1.4 | 3.7 | 83.2 | 2.6 | 2.7 |  | 3.2 |  | 3.1 | 85.1 | 3.5 | < 4.70 | 46.8 | TGI [4]: 16.6 µM; TGI [5]: 14.1 µM; TGI [3]: 28.2 µM |
| c1ccc2c(c1)[I+]c1ccccc1-2 [DIPHENYLENEIODONIUM] |  |  |  |  |  |  |  |  |  |  |  |  |  |  |  |  |  |  |  |  | fold change (FC) [12]: 0.73 |
| COc1cc(/C=C2/C(=O)N(C)c3ccc(O)cc32)cc(OC)c1OC | 81.3 | 22.9 | 79.4 | 4.3 | 47.9 | 4.3 | 53.7 | 2.2 | 6.3 | 77.6 | 2.8 | 3.2 | 61.7 | 5.7 | 70.8 | 4.9 | 43.6 | 5.5 | < 4.70 | 24.6 | TGI [4]: 18.2 µM; TGI [7]: 15.1 µM; TGI [8]: 22.4 µM; TGI [9]: 16.2 µM; TGI [3]: 26.3 µM |
